The record followed here is ChEMBL document CHEMBL1142551, “Acylamido analogs of endocannabinoids selectively inhibit cancer cell proliferation” (Bioorg Med Chem, 2008).

System in one series: not listed separately
Description: Antiproliferative activity against human WI38 cells at 10 uM after 48 hrs relative to control. The series is classed as cell-based. To be noted: wi-38, 48 h. A digest of the protocol: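 WI-38 embryonic lung fibroblasts grown in DMEM with 10% FBS and passaged with trypsin. Plated in 96-well format and exposed to a single 10 µM concentration, with DMSO vehicle. CellTiter-Glo luminescence read 48 h after treatment, four replicates. Values given as percent of control ± SD.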
In turn, `CC/C=C\C/C=C\C/C=C\CCCCCCCC(N)=O` [LINOLENAMIDE] yielded an Activity of 85%.
Consider `CCCCC/C=C\C/C=C\C/C=C\CCCCCCC(N)=O`, for which the Activity is 58%.
As to `CCCCC/C=C\C/C=C\C/C=C\C/C=C\CCCCCC(N)=O`, the Activity turned out to be 61%.
Molecule `CCCCCCCC/C=C\CCCCCCCC(N)=O` [OLEAMIDE] had an Activity of 94%.
Consider `CCCCC/C=C\C/C=C\C/C=C\C/C=C\CCCC(=O)NCCO` [ANANDAMIDE], for which the Activity is 74%.
Regarding `CCCCC/C=C\C/C=C\C/C=C\CCCCC(=O)NCCO`, the Activity was determined as 54%.
For `CCCCCCCCCCCCCCCC(N)=O` [PALMITAMIDE], the Activity was found to be 118%.
In the case of `CCCCC/C=C\C/C=C\C/C=C\C/C=C\CCCCCC(=O)NCCO`, the Activity was 24%.
The same measure, in the same setting: to `COc1ccc2c(c1)c(CC(=O)O)c(C)n2C(=O)c1ccc(Cl)cc1` [INDOMETHACIN] belongs 144%; to `CCCCC/C=C\C/C=C\C/C=C\CCCCCCC(=O)NCCO`, 54%.
`CCCCC/C=C\C/C=C\C/C=C\CCCCC(N)=O` had an Activity of 33%.
`CCCCC/C=C\C/C=C\CCCCCCCC(=O)NCCO` [LINOLEOYLETHANOLAMIDE] yielded an Activity of 63%.
Consider `CCCCC/C=C\C/C=C\C/C=C\C/C=C\CCCC(N)=O` [ARACHIDONAMIDE], for which the Activity stood at 58%.
`CCCCCCCC/C=C\CCCCCCCC(=O)NCCO` [OLEOYLETHANOLAMIDE] came in with an Activity of 140%.
`CCCCCCCCCCCCCCCC(=O)NCCO` [PALMIDROL] came in with an Activity of 130%.

Another series concerns RAW264.7. The series can be described thus: Antiproliferative activity against mouse RAW264.7 cells at 10 uM after 48 hrs relative to control.
Conditions: not given
The series is classed as functional. A digest of the protocol:
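RAW264.7 cells grown in RPMI with 10% FBS and passaged by scraping. Seeded in 96-well plates, treated at 10 µM 24 h after seeding, four replicates. CellTiter-Glo ATP luminescence read 48 h after treatment; results given as percent of vehicle-treated control with SD.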
`CC/C=C\C/C=C\C/C=C\CCCCCCCC(N)=O` [LINOLENAMIDE] returned an Activity of 126%.
Take `CCCCC/C=C\C/C=C\C/C=C\CCCCCCC(N)=O`: the Activity worked out at 82%.
`CCCCC/C=C\C/C=C\C/C=C\C/C=C\CCCCCC(N)=O` gave an Activity of 91%.
The same measure, in the same setting: then `CCCCCCCC/C=C\CCCCCCCC(N)=O` [OLEAMIDE], with 134%; and `CCCCC/C=C\C/C=C\C/C=C\C/C=C\CCCC(=O)NCCO` [ANANDAMIDE], with 110%; and `CCCCC/C=C\C/C=C\C/C=C\CCCCC(=O)NCCO`, with 87%.
With `CCCCCCCCCCCCCCCC(N)=O` [PALMITAMIDE], the Activity is listed as 100%.
As to `CCCCC/C=C\C/C=C\C/C=C\C/C=C\CCCCCC(=O)NCCO`, the Activity was determined as 65%.
Take `COc1ccc2c(c1)c(CC(=O)O)c(C)n2C(=O)c1ccc(Cl)cc1` [INDOMETHACIN]: the Activity amounted to 177%.
Same read-out and setting: to `CCCCC/C=C\C/C=C\C/C=C\CCCCCCC(=O)NCCO` belongs 70%; to `CCCCC/C=C\C/C=C\C/C=C\CCCCC(N)=O`, 94%; to `CCCCC/C=C\C/C=C\CCCCCCCC(=O)NCCO` [LINOLEOYLETHANOLAMIDE], 100%.
As to `CCCCC/C=C\C/C=C\C/C=C\C/C=C\CCCC(N)=O` [ARACHIDONAMIDE], the Activity is given as 91%.
`CCCCCCCC/C=C\CCCCCCCC(=O)NCCO` [OLEOYLETHANOLAMIDE] returned an Activity of 117%.
In turn, `CCCCCCCCCCCCCCCC(=O)NCCO` [PALMIDROL] showed an Activity of 66%.
